Consider 16 molecules from ChEMBL document CHEMBL4346689, “Novel benzenesulfonamide and 1,2-benzisothiazol-3(2H)-one-1,1-dioxide derivatives as potential selective COX-2 inhibitors” (Eur J Med Chem, 2019).

Data set [1] has as its target T1, Prostaglandin G/H synthase 1 (Ovis aries, UniProt P05979).
T1 sequence (P05979 whole entry): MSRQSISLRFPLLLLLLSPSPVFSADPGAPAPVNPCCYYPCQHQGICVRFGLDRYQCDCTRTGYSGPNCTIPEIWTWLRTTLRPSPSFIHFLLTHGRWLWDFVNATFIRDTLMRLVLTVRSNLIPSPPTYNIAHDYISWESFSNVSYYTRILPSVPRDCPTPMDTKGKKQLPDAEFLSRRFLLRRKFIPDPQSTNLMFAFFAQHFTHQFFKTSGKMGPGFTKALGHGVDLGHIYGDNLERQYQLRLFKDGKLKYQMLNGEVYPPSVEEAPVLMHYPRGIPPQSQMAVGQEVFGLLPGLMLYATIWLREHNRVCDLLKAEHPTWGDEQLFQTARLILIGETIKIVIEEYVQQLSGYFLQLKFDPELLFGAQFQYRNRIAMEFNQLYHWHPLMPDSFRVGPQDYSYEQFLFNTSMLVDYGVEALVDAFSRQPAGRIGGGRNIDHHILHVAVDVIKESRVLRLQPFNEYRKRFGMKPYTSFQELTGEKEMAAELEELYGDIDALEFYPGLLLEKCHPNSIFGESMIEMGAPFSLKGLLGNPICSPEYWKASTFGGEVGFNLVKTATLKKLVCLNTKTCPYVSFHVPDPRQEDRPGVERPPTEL
Nature of the data set: Inhibition of ovine COX1 assessed as reduction in oxidized TMPD using arachidonic acid as substrate preincubated for 5 mins followed by substrate addition and measured after 2 mins by colorimetric assay.

The test system of data set [2] is Rattus norvegicus. Kind of data set: Antiinflammatory activity against carrageenan-induced paw oedema in albino rat assessed as hind paw thickness at 18 mg/kg, ip pretreated for 1 hr followed by carrageenan challenge and measured after 3 hrs by caliper method (reference value: 0.94 +/- 0.02 millimeter). Type of data set: functional. The essentials:
(§1)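 Male albino rats, 150–200 g, six per group, housed at 27 °C on a 12/12 light-dark cycle. Given 18 mg/kg i.p.; control group left untreated. Right hind paw injected 1 h later with 0.1 mL 10% carrageenin. Paw thickness measured by skin caliper at 1, 2, 3 and 4 h after injection. Reported as mean ± S.D., n = 6; significance p < 0.05.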

The subject of data set [3] is Rattus norvegicus. Nature of the data set: Antiinflammatory activity in albino rat assessed as inhibition of carrageenan-induced paw edema at 18 mg/kg, ip pretreated for 1 hr followed by carrageenan challenge and measured after 1 hr by caliper method relative to control. It counts as functional. The method, boiled down:
(§2)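 Carrageenin paw edema in male albino rats (150–200 g, n = 6 per group), 18 mg/kg i.p. 1 h before 0.1 mL 10% carrageenin into the right hind paw. Caliper thickness at 1–4 h. Percent edema inhibition derived from thickness change relative to the untreated control group.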
For orientation: The carrageenan paw model is a standard test of acute inflammation.

Data set [4] deals with Rattus norvegicus. Kind of data set: Antiinflammatory activity against carrageenan-induced paw oedema in albino rat assessed as hind paw thickness at 18 mg/kg, ip pretreated for 1 hr followed by carrageenan challenge and measured after 2 hrs by caliper method (reference value: 0.84 +/- 0.02 millimeter). It counts as functional. The method, boiled down: as §1
Data set [5] is described as follows: Ulcerogenicity in albino rat assessed as ulcer index at 18 mg/kg, po administrated once daily for 3 successive days and measured after 6 hrs from last dose (reference value: 0). The note with it: in vivo. It counts as toxicity, organism-based.
Data set [6] has as its system Rattus norvegicus. Kind of data set: Antiinflammatory activity against carrageenan-induced paw oedema in albino rat assessed as hind paw thickness at 18 mg/kg, ip pretreated for 1 hr followed by carrageenan challenge and measured after 4 hrs by caliper method (reference value: 1.24 +/- 0.02 millimeter). Type of data set: functional. The method, boiled down:
as §1

A short description of data set [7]: Ulcerogenicity in albino rat assessed as incidence of gastric ulceration at 18 mg/kg, po administrated once daily for 3 successive days and measured after 6 hrs from last dose relative to control. The note with it: in vivo. It counts as toxicity, organism-based.
The subject of data set [8] is Rattus norvegicus. Nature of the data set: Antiinflammatory activity in albino rat assessed as inhibition of carrageenan-induced paw edema at 18 mg/kg, ip pretreated for 1 hr followed by carrageenan challenge and measured after 4 hrs by caliper method relative to control. Type of data set: functional. The method, boiled down:
as §2

Data set [9] has as its system Rattus norvegicus. Nature of the data set: Antiinflammatory activity against carrageenan-induced paw oedema in albino rat assessed as hind paw thickness at 18 mg/kg, ip pretreated for 1 hr followed by carrageenan challenge and measured after 1 hr by caliper method (reference value: 0.73 +/- 0.03 millimeter). Type of data set: functional. The method, boiled down: as §1

Data set [10] in a line: Ulcerogenicity in albino rat assessed as average severity score at 18 mg/kg, po administrated once daily for 3 successive days and measured after 6 hrs from last dose (reference value: 0). Type of data set: toxicity, organism-based. Conditions: in vivo.
In data set [11] the test system is Rattus norvegicus. Kind of data set: Antiinflammatory activity in albino rat assessed as inhibition of carrageenan-induced paw edema at 18 mg/kg, ip pretreated for 1 hr followed by carrageenan challenge and measured after 3 hrs by caliper method relative to control. Type of data set: functional. The essentials:
as §2

The subject of data set [12] is Rattus norvegicus. Kind of data set: Antiinflammatory activity against carrageenan-induced paw oedema in albino rat assessed as hind paw thickness at 18 mg/kg, ip pretreated for 1 hr followed by carrageenan challenge and measured immediately by caliper method (reference value: 0.24 +/- 0.24 millimeter). It counts as functional.
Data set [13] deals with Rattus norvegicus. Kind of data set: Antiinflammatory activity in albino rat assessed as inhibition of carrageenan-induced paw edema at 18 mg/kg, ip pretreated for 1 hr followed by carrageenan challenge and measured after 2 hrs by caliper method relative to control. It counts as functional. The method, boiled down:
as §2

Usually IC50 stands for the concentration needed to halve the response being measured. For the molecule `O=S(=O)(NCc1ccccc1)c1ccccc1-c1nnc(S)n1/N=C/c1ccc(Br)cc1`, the IC50 in data set [1] turned out to be 4.21 µM.

With `O=S(=O)(NCc1ccccc1)c1ccccc1-c1nnc(SCc2ccccc2)o1`, the IC50 in [1] stood at 3.68 µM.

Regarding `COc1ccc(/C=N/n2c(S)nnc2-c2ccccc2S(=O)(=O)NCc2ccccc2)cc1`, the IC50 in data set [1] was 3.25 µM.

For the molecule `O=C(N/N=C/c1ccc(Cl)cc1)C(C(=O)N/N=C/c1ccc(Cl)cc1)N1C(=O)c2ccccc2S1(=O)=O`, in data set [1], the IC50 was found to be 7.65 µM.

As to `O=C(N/N=C/c1ccccc1)C(C(=O)N/N=C/c1ccccc1)N1C(=O)c2ccccc2S1(=O)=O`, in data set [1], the half-maximal inhibitory concentration (IC50) came out at 1.98 µM.

By inhibition in vivo is commonly meant the relative decrease from the control value, in per cent. On to `O=C(N/N=C/c1ccc(F)cc1)C(C(=O)N/N=C/c1ccc(F)cc1)N1C(=O)c2ccccc2S1(=O)=O`, for which the Activity in data set [2] came out at 0.43 mm; in data set [4], 0.4 mm; in data set [6], 0.55 mm; in [7] it was 100%; in data set [9], 0.36 mm; in [10], 1.2. Also, in data set [12], the Activity is recorded as 0.24 mm. For the same molecule, the inhibition in vivo at 18 mg/kg in data set [3] came out at 50.7%; in data set [8], 54.3%; in data set [11], 54.2%; in data set [13], 52.4%. Further, in [1], the IC50 was found to be 2.78 µM. Further, in [5], the UI was determined as 120.

As for `Nn1c(S)nnc1-c1ccccc1S(=O)(=O)NCc1ccccc1`, the Activity in data set [2] worked out at 0.56 mm; in data set [4], 0.48 mm; in data set [6], 0.63 mm; in data set [7], 100%; in [9], 0.44 mm; in data set [10], 3.6. Also, in data set [12], the Activity was 0.24 mm. Moreover, the inhibition in vivo at 18 mg/kg in data set [3] was 39.7%; in data set [8], 49.2%; in [11], 45.4%; in data set [13] it was 42.9%. In addition, the IC50 in [1] was found to be 2.98 µM. For the same molecule, the UI in data set [5] was found to be 360.

On to `O=S(=O)(NCc1ccccc1)c1ccccc1-c1nnc(S)o1`, for which the IC50 in [1] was 4.52 µM.

For `O=S(=O)(NCc1ccccc1)c1ccccc1-c1nnc(S)n1/N=C/c1ccccc1`, in [1], the half-inhibitory concentration (IC50) was found to be 6.45 µM.

Turning to `Cc1cc(-c2ccccc2)n(C(=O)c2ccccc2S(=O)(=O)NC(C)C)n1`, the Activity turned out to be 0.38 mm in [2]; 0.36 mm in data set [4]; 0.43 mm in [6]; 20% in data set [7]; 0.32 mm in data set [9]; 0.2 in data set [10]. For the same molecule, in data set [12], the Activity came to 0.24 mm. Besides, the inhibition in vivo at 18 mg/kg in [3] was determined as 56.2%; in data set [8], 65.3%; in [11] it was 59.6%; in data set [13] it was 57.1%. Further, the IC50 in [1] was found to be 9.24 µM. Also, the UI in [5] stood at 4.

`O=S(=O)(NCc1ccccc1)c1ccccc1-c1nnc(S)n1/N=C/c1ccc(Cl)cc1`: the IC50 in data set [1] came to 5.71 µM.

Turning to `CC(C)NS(=O)(=O)c1ccccc1C(=O)N1N=C(c2ccccc2)CC1=O`, the Activity in [2] amounted to 0.52 mm; in data set [4], 0.5 mm; in [6], 0.54 mm; in data set [7] it was 20%; in data set [9], 0.42 mm; in data set [10], 0.2. In data set [12], the Activity is 0.24 mm. The inhibition in vivo at 18 mg/kg in data set [3] was 42.5%; in data set [8], 56.5%; in [11], 44.7%; in data set [13], 43.5%. Also, in [1], the IC50 turned out to be 12.2 µM. Also, in [5], the UI is 4.

On to `CCSc1nnc(-c2ccccc2S(=O)(=O)NCc2ccccc2)o1`, for which the IC50 in [1] came out at 8.21 µM.

Take `Cc1cc(-c2ccccc2)n(C(=O)C(C(=O)n2nc(C)cc2-c2ccccc2)N2C(=O)c3ccccc3S2(=O)=O)n1`: the Activity came out at 0.41 mm in data set [2]; 0.41 mm in [4]; 0.48 mm in data set [6]; 20% in data set [7]; 0.36 mm in data set [9]; 0.2 in data set [10]. For the same molecule, the Activity in data set [12] is recorded as 0.24 mm. For the same molecule, the inhibition in vivo at 18 mg/kg in [3] stood at 50.7%; in data set [8] it was 61.3%; in data set [11], 56.4%; in data set [13] it was 51.2%. Further, the IC50 in [1] was found to be 11.8 µM. Moreover, in [5], the UI amounted to 4.

As for `Cc1ccc(-c2cc(C(F)(F)F)nn2-c2ccc(S(N)(=O)=O)cc2)cc1` [CELECOXIB], the Activity in [2] came out at 0.44 mm; in [4] it was 0.44 mm; in data set [6], 0.46 mm; in [7], 0%; in [9], 0.41 mm; in data set [10], 0. In addition, the Activity in data set [12] came out at 0.24 mm. Moreover, the inhibition in vivo at 18 mg/kg in data set [3] is 43.8%; in data set [8], 62.9%; in data set [11] it was 53.2%; in [13], 47.6%. Moreover, the UI in data set [5] stood at 3.

For the molecule `COc1ccc2c(c1)c(CC(=O)O)c(C)n2C(=O)c1ccc(Cl)cc1` [INDOMETHACIN], the UI in [5] turned out to be 480. For the same molecule, the Activity in [7] is recorded as 100%; in [10], 4.8.
